The results in this text go back to ChEMBL document CHEMBL1152589, “Identification and characterization of novel sirtuin inhibitor scaffolds” (Bioorg Med Chem, 2009).

Structures are written as SMILES. Active and inactive are the calls of the source. The rule behind the calls is not given here.

In test [1] the target is NAD-dependent protein deacetylase HST2 (Saccharomyces cerevisiae S288c) (UniProt P53686). As to the kind of experiment: Inhibition of yeast Hst2 assessed as residual activity at 50 uM by fluorimetric assay relative to control.
Sequence of NAD-dependent protein deacetylase HST2 (Saccharomyces cerevisiae S288c) (P53686 whole entry): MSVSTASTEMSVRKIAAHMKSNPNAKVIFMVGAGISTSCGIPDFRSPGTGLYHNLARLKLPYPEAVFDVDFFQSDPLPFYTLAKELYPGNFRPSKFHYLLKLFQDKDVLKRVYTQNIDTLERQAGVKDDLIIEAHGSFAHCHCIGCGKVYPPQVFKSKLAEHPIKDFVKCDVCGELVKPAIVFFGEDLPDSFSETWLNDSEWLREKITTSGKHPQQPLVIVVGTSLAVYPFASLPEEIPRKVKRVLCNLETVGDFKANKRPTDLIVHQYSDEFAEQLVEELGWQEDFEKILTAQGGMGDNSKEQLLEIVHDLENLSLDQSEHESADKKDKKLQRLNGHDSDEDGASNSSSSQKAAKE
Test [2] has the same target. As to the kind of experiment: Inhibition of yeast Hst2 assessed as residual activity at 500 uM by fluorimetric assay relative to control.
Test [3] has as its target T1, NAD-dependent protein deacetylase HST2 (Saccharomyces cerevisiae S288c, UniProt P53686). As to the kind of experiment: Inhibition of yeast Hst2 by fluorimetric assay.
Test [4] addresses NAD-dependent histone deacetylase SIR2 (Saccharomyces cerevisiae S288c) (UniProt P06700). As to the kind of experiment: Inhibition of Sir2 in Saccharomyces cerevisiae inserted URA3 reporter gene assessed as reduction of […] resistance at 1 mM by telomere silencing assay. (In general: Reporter assays use an easily measured gene product as a stand-in for the process of interest.)

Test [5] addresses T2, NAD-dependent protein deacetylase sirtuin-2 (Homo sapiens) (UniProt Q8IXJ6).
T2 sequence (whole entry): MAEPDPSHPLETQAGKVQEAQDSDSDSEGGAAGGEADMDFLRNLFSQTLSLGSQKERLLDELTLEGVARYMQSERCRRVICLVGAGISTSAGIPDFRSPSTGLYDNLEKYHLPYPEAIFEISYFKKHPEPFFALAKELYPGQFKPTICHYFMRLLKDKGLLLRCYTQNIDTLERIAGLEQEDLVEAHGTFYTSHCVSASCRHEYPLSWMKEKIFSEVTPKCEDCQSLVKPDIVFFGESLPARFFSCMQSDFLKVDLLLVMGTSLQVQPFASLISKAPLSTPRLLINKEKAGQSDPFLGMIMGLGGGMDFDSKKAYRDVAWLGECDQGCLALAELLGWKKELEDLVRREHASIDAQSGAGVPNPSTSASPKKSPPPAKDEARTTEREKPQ
As to the kind of experiment: Inhibition of human SIRT2 by fluorogenic assay. Set-up: concentration or dose not given beside the values. The essentials:
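Human SIRT2 isoform II construct with extra N-terminal residues, expressed in E. coli BL21-Gold (DE3) as a His6 fusion. Purified by Ni-NTA, with the tag removed by thrombin, then Q sepharose and Superdex-200 gel filtration. Assayed by fluorigenic deacetylation of Fluor de Lys-SIRT1 substrate.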

Test [6] has as its target T3, NAD-dependent protein deacetylase sirtuin-1 (Homo sapiens, UniProt Q96EB6).
T3 sequence (Q96EB6 whole entry): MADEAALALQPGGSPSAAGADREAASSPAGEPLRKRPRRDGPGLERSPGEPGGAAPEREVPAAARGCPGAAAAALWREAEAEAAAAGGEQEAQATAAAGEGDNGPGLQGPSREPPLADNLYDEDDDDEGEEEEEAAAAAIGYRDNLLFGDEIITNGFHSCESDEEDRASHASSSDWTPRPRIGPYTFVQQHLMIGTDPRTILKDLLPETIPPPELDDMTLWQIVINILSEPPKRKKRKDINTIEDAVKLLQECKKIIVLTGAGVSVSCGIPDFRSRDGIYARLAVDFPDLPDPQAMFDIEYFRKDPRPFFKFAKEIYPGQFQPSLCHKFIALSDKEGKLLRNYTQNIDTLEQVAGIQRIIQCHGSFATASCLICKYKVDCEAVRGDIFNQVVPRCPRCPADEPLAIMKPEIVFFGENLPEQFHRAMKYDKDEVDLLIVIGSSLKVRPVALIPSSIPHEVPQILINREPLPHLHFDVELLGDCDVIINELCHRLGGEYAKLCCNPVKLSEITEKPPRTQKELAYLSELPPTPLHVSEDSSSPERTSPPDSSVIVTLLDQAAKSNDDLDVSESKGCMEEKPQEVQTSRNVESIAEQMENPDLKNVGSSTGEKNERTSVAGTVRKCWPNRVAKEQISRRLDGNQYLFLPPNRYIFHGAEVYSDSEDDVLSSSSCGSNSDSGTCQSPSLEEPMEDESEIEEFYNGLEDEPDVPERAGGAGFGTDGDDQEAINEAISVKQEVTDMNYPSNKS
As to the kind of experiment: Inhibition of human full length SIRT1 expressed in DE3 cells by fluorimetric assay. In kind it is cell-based.

The target of test [7] is NAD-dependent histone deacetylase SIR2 (Saccharomyces cerevisiae S288c) (UniProt P06700). As to the kind of experiment: Inhibition of Sir2 in Saccharomyces cerevisiae inserted URA3 reporter gene assessed as reduction of […] resistance at 40 uM by telomere silencing assay.
Sequence of NAD-dependent histone deacetylase SIR2 (Saccharomyces cerevisiae S288c) (P06700 whole entry): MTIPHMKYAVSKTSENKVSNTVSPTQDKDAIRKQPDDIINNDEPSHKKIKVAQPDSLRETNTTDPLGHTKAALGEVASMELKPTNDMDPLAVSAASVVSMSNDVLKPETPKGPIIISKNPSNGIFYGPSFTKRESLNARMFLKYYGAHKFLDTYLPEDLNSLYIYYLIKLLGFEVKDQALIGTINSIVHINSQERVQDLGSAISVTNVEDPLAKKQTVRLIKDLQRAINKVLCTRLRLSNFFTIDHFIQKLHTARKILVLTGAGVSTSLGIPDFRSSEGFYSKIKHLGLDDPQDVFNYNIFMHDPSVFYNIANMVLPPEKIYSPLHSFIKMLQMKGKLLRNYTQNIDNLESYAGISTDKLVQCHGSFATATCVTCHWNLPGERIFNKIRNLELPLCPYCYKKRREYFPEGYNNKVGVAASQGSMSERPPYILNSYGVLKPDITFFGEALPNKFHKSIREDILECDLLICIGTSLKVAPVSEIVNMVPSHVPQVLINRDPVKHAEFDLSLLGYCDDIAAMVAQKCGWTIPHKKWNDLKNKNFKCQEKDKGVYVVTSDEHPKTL
Test [8] shares this target. As to the kind of experiment: Inhibition of Sir2 in Saccharomyces cerevisiae inserted URA3 reporter gene assessed as reduction of […] resistance at 10 uM by telomere silencing assay.
Test [9] addresses T1, NAD-dependent protein deacetylase HST2. As to the kind of experiment: Mixed inhibition of yeast Hst2 using Acetyl-lysine substrate.

T1 sequence (P53686 whole entry): as the sequence (P53686 whole entry) above

As to `COc1ccc(OCCCC(=O)Oc2ccc3c(c2)CCC3)cc1`, the Activity in [1] was 95%; in test [2] it was 58%.

For the compound `C#CC1c2cc(O)c(OC)cc2CCN1C` (centres undefined), the Activity was found to be 100% in test [1] and 86% in test [2]. The matching figures for `Cc1ccc(OCCCC(=O)Oc2ccc3c(C)cc(=O)oc3c2)c(C)c1`: 90% and 51%.

As a reminder, the IC50 is the concentration needed to halve the response being measured. Turning to `CN(C)CCCCC(=O)Nc1ccc(NC(=S)NC(=O)c2ccc(C(C)(C)C)cc2)cc1`, the IC50 in test [3] (read-out: IC50) was over 100 µM. As for `O=C(O)CCN1Cc2ccccc2C1=O`, the IC50 in test [3] (read-out: IC50) was determined as 19.9 µM. In addition, the result in [4] was Active. The compound also had an Activity in test [5] of 89%. Turning to `CCc1ccc(OCCCC(=O)Oc2ccc3c(C)cc(=O)oc3c2)cc1`, the results for the Activity in test [1] and in test [2] were 86% and 53%, respectively. `Oc1c(Cc2ccccc2Cl)ccc2cccnc12`: the Activity in test [1] and in [2] was 100% in each case.

Turning to `Cc1c(Cl)c(=O)oc2cc(OC(=O)CCCOc3ccc(Cl)cc3Cl)ccc12`, the Activity came to 90% in test [1] and 68% in [2]. Taken in the same sequence, the figures for `COCC#CC1(C)c2cc(O)c(OC)cc2CCN1C` (centres undefined) were 100% and 100%. `O=C1CCc2c(ccc3ccccc23)O1` [SPLITOMICIN]: the concentration for half-maximal inhibition (IC50) in [3] (read-out: IC50) was over 600 µM.

For `COc1cc2c(cc1O)CN(C)CC2`, the Activity is 100% in test [1] and 98% in test [2].

For the compound `Cc1cccc(OCC(=O)Oc2ccc3c(C)cc(=O)oc3c2)c1`, the Activity in test [1] stood at 90%; in test [2] it was 13%. Taken in the same sequence, the figures for `Cc1cc(Cc2cc(C)c(O)c(C)c2)cc(C)c1O` were 89% and 43%. The matching figures for `Cc1ccc(OCCCC(=O)Oc2ccc3c(C)cc(=O)oc3c2)cc1`: 99% and 57%. With `Nc1ccc2c(c1)C(=O)N(CCC(=O)O)C2`, in test [3], the IC50 entry is reported as “Not Active”. As to `COCC#CC1c2cc(O)c(OC)cc2CCN1Cc1ccc(OC)cc1` (centres undefined), in test [3] (read-out: IC50), the IC50 amounted to 260 µM. For `Nc1cccc(Cc2cccc(N)c2)c1`, the Activity in [1] and in test [2] was 100% throughout.

In the case of `Cc1ccc2[nH]c3c(c2c1)CCCCC3C(N)=O` (centres undefined), the half-maximal inhibitory concentration (IC50) in test [6] is 0.64 µM; in test [3] (read-out: IC50), 14.5 µM. By Ki is commonly meant the equilibrium dissociation constant of an inhibitor or competing ligand from its target. Regarding `Cc1cc(Cl)c(O)c(Cc2c(O)c(Cl)cc(Cl)c2Cl)c1Cl`, the result in test [7] and in test [8] was Active. In addition, the half-maximal inhibitory concentration (IC50) in [6] came out at 34 µM; in [3] (read-out: IC50), 12.5 µM. For the same compound, the Activity in test [5] turned out to be 18.5%. For the same compound, the Ki in test [9] worked out at 2.5 µM. Consider `O=C1c2ccccc2C(=O)N1CCBr`, for which the IC50 result in [3] is recorded as “Not Active”.

As to `COCCCC1c2cc(O)c(OC)cc2CCN1C` (centres undefined), the Activity in test [1] was 99%; in test [2], 92%. Taken in the same sequence, the figures for `C#C[C@@H]1c2cc(O)c(OC)cc2CCN1C` were 97% and 74%. The matching figures for `C#C[C@H]1c2cc(O)c(OC)cc2CCN1C`: 96% and 70%.

For the compound `C[S+]([O-])CCC(C(=O)O)N1C(=O)c2ccccc2C1=O` (centres undefined), the 50% inhibitory concentration (IC50) result in test [3] is “Not Active”.

For the compound `Cc1c(Cl)c(=O)oc2cc(OC(=O)CCNC(=O)Oc3ccccc3)ccc12`, the figures for the Activity in test [1] and in test [2] were 100% and 74%, respectively. For the compound `OC(c1ccccc1)c1ccc(C(F)(F)F)cc1` (centres undefined), the Activity is 100% in test [1] and 81% in test [2].

Consider `Oc1ccc(Cc2ccccc2)cc1`, for which the results for the Activity in test [1] and in [2] were 100% and 88%, respectively. Taken in the same sequence, the figures for `COC/C=C/C1c2cc(O)c(OC)cc2CCN1C` (centres undefined) were 97% and 94%. `O=C(O)CCCN1C(=O)c2ccccc2C1=O`: the IC50 result in test [3] is reported as “Not Active”. For the compound `Cc1cc(=O)oc2cc(OC(=O)COc3ccccc3)ccc12`, the values for the Activity in [1] and in [2] were 91% and 45%, respectively. In the case of `Cn1cc(C2=C(c3cn(CCCSC(=N)N)c4ccccc34)C(=O)NC2=O)c2ccccc21` [BISINDOLYLMALEIMIDE IX], the IC50 in test [3] (read-out: IC50) amounted to 20 µM.

Take `Cc1ccc(OCCCC(=O)Oc2ccc3c(c2)CCC3)c(C)c1`: the Activity in [1] stood at 93%; in test [2], 49%.

Take `O=C(O)CCN1C(=O)c2cc(Cl)c(Cl)cc2C1=O`: the half-inhibitory concentration (IC50) entry in test [3] is “Not Active”.

In the case of `COCC#CC1c2cc(O)c(OC)cc2CCN1C` (centres undefined), in test [5], the Activity is 92.1%. In the case of `O=C(O)CCN1C(=O)c2ccc(-c3nc4ccccc4c(=O)o3)cc2C1=O`, the IC50 entry in [3] was “Not Active”. With `COc1ccc(OCCCC(=O)Oc2ccc3c(C)cc(=O)oc3c2)cc1`, the Activity in test [1] stood at 93%; in [2], 35%.

With `NC(=O)C1CCCCc2c1[nH]c1ccc(Cl)cc21` (centres undefined), the IC50 in test [3] (read-out: IC50) turned out to be 1.3 µM. Consider `CC(C)C(=O)CCN1C(=O)c2ccccc2C1=O`, for which, in test [3], the IC50 result was “Not Active”. Consider `NC(=O)c1cccnc1`, for which the Activity in test [5] was found to be 26%.
